Our source for the MIC, ED50 and Ka values is ChEMBL document CHEMBL1125337, “Synthesis and antibacterial activity of a series of basic amides of teicoplanin and deglucoteicoplanin with polyamines” (J Med Chem, 1992).

Assay [1] has as its system Bacteroides fragilis. As to the kind of experiment: Minimum inhibitory concentration of compound was determined against Bacteroides fragilis L 1236. The format is functional. Put shortly: (§1)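 Microbroth dilution MIC (µg/mL) in Wilkins-Chalgren broth, final inoculum 10^5 cfu/mL, incubated 48 h in an anaerobic chamber.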
Assay [2] relates to Bacteroides fragilis. As to the kind of experiment: Minimum inhibitory concentration of compound was determined against Bacteroides fragilis L 1010. In kind it is functional. The gist of the method: as §1
In assay [3] the test system is Bacteroides fragilis. As to the kind of experiment: Minimum inhibitory concentration of compound was determined against Bacteroides fragilis L 1011. In kind it is functional. Put shortly: as §1
The test system of assay [4] is Enterobacter cloacae. The assay can be described thus: Minimum inhibitory concentration of compound was determined against Enterobacter cloacae L 1485. In kind it is functional. Put shortly:
(§2)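 MIC (µg/mL) by microbroth dilution in Iso-Sensitest broth; final inoculum 10^4 cfu/mL; 24 h at 37 °C in air.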

Assay [5] concerns Enterobacter cloacae. The assay can be described thus: Minimum inhibitory concentration of compound was determined against Enterobacter cloacae L 1504. The format is functional. The gist of the method: as §2
A further assay has as its system Enterococcus faecalis. As to the kind of experiment: Minimum inhibitory concentration against Enterococcus faecalis ATCC 7080. The format is functional. The gist of the method: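 Microbroth dilution MIC (µg/mL), final inoculum 10^4 cfu/mL, incubated 24 h at 37 °C in air.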
The test system of assay [6] is Escherichia coli. The assay can be described thus: Minimum inhibitory concentration of compound was determined against Escherichia coli L 1153. In kind it is functional. The gist of the method: as §2
Assay [7] deals with Escherichia coli. The assay can be described thus: Minimum inhibitory concentration of compound was determined against Escherichia coli L 1347. The format is functional. The gist of the method: as §2
Assay [8] has as its system Escherichia coli. As to the kind of experiment: Minimum inhibitory concentration of compound was determined against Escherichia coli L 1484. In kind it is functional. The gist of the method: as §2
For assay [9], the system named is Escherichia coli. The assay can be described thus: Minimum inhibitory concentration of compound was determined against Escherichia coli L 1513. In kind it is functional. The gist of the method:
as §2

Assay [10] relates to Escherichia coli. The assay can be described thus: Minimum inhibitory concentration of compound was determined against Escherichia coli L 1536. In kind it is functional. Put shortly: as §2
The test system of assay [11] is Escherichia coli. As to the kind of experiment: Minimum inhibitory concentration of compound was determined against Escherichia coli L 1572. The format is functional. The gist of the method:
as §2

Assay [12] relates to Escherichia coli. As to the kind of experiment: Minimum inhibitory concentration against Escherichia coli L 47. The format is functional. Put shortly:
as §2

In assay [13] the test system is Klebsiella pneumoniae. The assay can be described thus: Minimum inhibitory concentration of compound was determined against Klebsiella pneumoniae L 1481. The format is functional. Put shortly:
as §2

Assay [14] has as its system Klebsiella pneumoniae. As to the kind of experiment: Minimum inhibitory concentration of compound was determined against Klebsiella pneumoniae L 1499. In kind it is functional. Put shortly:
as §2

Assay [15] concerns Proteus mirabilis. As to the kind of experiment: Minimum inhibitory concentration of compound was determined against Proteus mirabilis L 1157. In kind it is functional. The gist of the method:
as §2

For assay [16], the system named is Proteus mirabilis. As to the kind of experiment: Minimum inhibitory concentration of compound was determined against Proteus mirabilis L 1356. In kind it is functional. The gist of the method: as §2
For assay [17], the system named is Proteus vulgaris. As to the kind of experiment: Minimum inhibitory concentration against Proteus vulgaris ATCC 881. In kind it is functional. The gist of the method: as §2
The test system of assay [18] is Proteus vulgaris. As to the kind of experiment: Minimum inhibitory concentration of compound was determined against Proteus vulgaris L 1539. In kind it is functional. Put shortly: as §2
Assay [19] relates to Pseudomonas aeruginosa. As to the kind of experiment: Minimum inhibitory concentration of compound was determined against Pseudomonas aeruginosa L 1348. In kind it is functional. Put shortly:
as §2

In assay [20] the test system is Pseudomonas aeruginosa. As to the kind of experiment: Minimum inhibitory concentration against Pseudomonas aeruginosa ATCC 10145. The format is functional. The gist of the method: as §2
Assay [21] has as its system Pseudomonas aeruginosa. As to the kind of experiment: Minimum inhibitory concentration of compound was determined against Pseudomonas aeruginosa L 1138. The format is functional. The gist of the method: as §2
The subject of assay [22] is Pseudomonas aeruginosa. The assay can be described thus: Minimum inhibitory concentration of compound was determined against Pseudomonas aeruginosa L 1533. The format is functional. Put shortly:
as §2

A further assay concerns Staphylococcus aureus. As to the kind of experiment: Minimum inhibitory concentration against Staphylococcus aureus L 165. In kind it is functional. The gist of the method:
as §2

Assay [23] relates to Serratia marcescens. The assay can be described thus: Minimum inhibitory concentration of compound was determined against Serratia marcescens L 1506. In kind it is functional. Put shortly:
as §2

The subject of the next assay is Salmonella typhimurium. As to the kind of experiment: Minimum inhibitory concentration of compound was determined against Salmonella Typhimurium L 35. In kind it is functional, Salmonella enterica subsp. enterica serovar Typhimurium. The settings on record: Salmonella enterica. Put shortly:
as §2

Assay [24] deals with Streptococcus pyogenes. As to the kind of experiment: Efficacy of compound administered subcutaneously against Streptococcus pyogenes L 49 Septicemia in mouse. The format is functional. The settings on record: sc. The gist of the method: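 Mice were infected intraperitoneally with about 10^5 Strep. pyogenes L 49 cells, about 100 times the 50% lethal dose. Groups of 5–8 mice were treated once right after challenge, by the route stated in the line. ED50 (mg/kg) was derived from percentage survival at each dose on day 7 (Spearman-Kärber).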

Another assay deals with Shigella sonnei. As to the kind of experiment: Minimum inhibitory concentration of compound was determined against Shigella sonnei L 363. The format is functional. Put shortly: as §2
The subject of assay [25] is Streptococcus pyogenes. As to the kind of experiment: Minimum inhibitory concentration of compound was determined against Streptococcus pyogenes L 49 in mouse. In kind it is functional.
Another assay relates to Shigella dysenteriae. The assay can be described thus: Minimum inhibitory concentration of compound was determined against Shigella dysentariae L155. In kind it is functional.
Assay [26] has as its system Staphylococcus epidermidis. The assay can be described thus: Minimum inhibitory concentration against Staphylococcus epidermidis ATCC 12228. The format is functional. The gist of the method:
as §2

The test system of assay [27] is Serratia marcescens. As to the kind of experiment: Minimum inhibitory concentration of compound was determined against Serratia marcescens L 1488. In kind it is functional. The gist of the method:
as §2

The test system of another assay is Streptococcus pneumoniae. The assay can be described thus: Minimum inhibitory concentration against Streptococcus pneumoniae L 44. In kind it is functional. The gist of the method: (§3)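 MIC (µg/mL) by microbroth dilution in Todd-Hewitt broth, final inoculum 10^4 cfu/mL, incubated 24 h at 37 °C in air.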
The subject of assay [28] is Staphylococcus haemolyticus. The assay can be described thus: Minimum inhibitory concentration against Staphylococcus haemolyticus L 602. The format is functional. The gist of the method: as §2
Assay [29] relates to Streptococcus pyogenes. As to the kind of experiment: Minimum inhibitory concentration against Streptococcus pyogenes L 49. In kind it is functional. Put shortly:
as §3

The subject of assay [30] is Pseudomonas aeruginosa. As to the kind of experiment: Minimum inhibitory concentration of compound was determined against Pseudomonas aeruginosa L 1498. In kind it is functional. The gist of the method:
as §2

Assay [31] can be described thus: Association constant to Ac2-L-Lys-D-Ala-D-Ala determined at pH 9; Value ranges from 5E4-7.5E4.

Molecules are shown by their SMILES. ≈ marks a conversion by molar mass, not a printed value.

In general, MIC refers to the least concentration at which growth counts as inhibited. Read a low MIC as greater potency. In general, ED50 refers to the dose that gives a 50% effect, or the effect in half of the subjects.

Take `CNCCCN(C)C(=O)[C@H]1NC(=O)[C@H]2NC(=O)[C@H](NC(=O)[C@@H]3NC(=O)[C@H]4NC(=O)[C@@H](Cc5ccc(c(Cl)c5)Oc5cc3cc(c5O)Oc3ccc(cc3Cl)[C@H]2O)NC(=O)[C@H](N)c2ccc(O)c(c2)Oc2cc(O)cc4c2)c2ccc(O)c(c2)-c2c(O)cc(O)cc21`: the MIC in the assay on Bacteroides fragilis [1] was found to be 64 µg/mL (≈ 49.9 µM); in the assay on Bacteroides fragilis [2] it was 32 µg/mL (≈ 24.9 µM); against Bacteroides fragilis [3], 32 µg/mL (≈ 24.9 µM); against Enterobacter cloacae [4], 32 µg/mL (≈ 24.9 µM); in the assay on Enterobacter cloacae [5] it was 32 µg/mL (≈ 24.9 µM); with Enterococcus faecalis, 0.125 µg/mL (≈ 0.0974 µM). In addition, the MIC in the assay on Escherichia coli [6] was determined as 4 µg/mL (≈ 3.12 µM); in the assay with Escherichia coli [7], 8 µg/mL (≈ 6.23 µM); against Escherichia coli [8], 16 µg/mL (≈ 12.5 µM); in the assay with Escherichia coli [9], 8 µg/mL (≈ 6.23 µM); against Escherichia coli [10], 8 µg/mL (≈ 6.23 µM); against Escherichia coli [11], 8 µg/mL (≈ 6.23 µM). The MIC with Escherichia coli [12] was 2 µg/mL (≈ 1.56 µM); in the assay on Klebsiella pneumoniae [13], 16 µg/mL (≈ 12.5 µM); with Klebsiella pneumoniae [14], 32 µg/mL (≈ 24.9 µM); against Proteus mirabilis [15], 64 µg/mL (≈ 49.9 µM); with Proteus mirabilis [16], 32 µg/mL (≈ 24.9 µM); with Proteus vulgaris [17] it was 32 µg/mL (≈ 24.9 µM). Moreover, the MIC is 128 µg/mL (≈ 99.8 µM) in the assay with Proteus vulgaris [18]; 16 µg/mL (≈ 12.5 µM) in the assay with Pseudomonas aeruginosa [19]; 16 µg/mL (≈ 12.5 µM) with Pseudomonas aeruginosa [20]; 64 µg/mL (≈ 49.9 µM) against Pseudomonas aeruginosa [21]; 128 µg/mL (≈ 99.8 µM) with Pseudomonas aeruginosa [22]; 0.063 µg/mL (≈ 0.0491 µM) against Staphylococcus aureus. In addition, the MIC was 32 µg/mL (≈ 24.9 µM) against Serratia marcescens [23]; 16 µg/mL (≈ 12.5 µM) against Salmonella typhimurium; 8 µg/mL (≈ 6.23 µM) in the assay with Shigella sonnei; 0.06 µg/mL (≈ 0.0468 µM) with Streptococcus pyogenes [25]; 4 µg/mL (≈ 3.12 µM) in the assay on Shigella dysenteriae; 0.063 µg/mL (≈ 0.0491 µM) in assay [26]. Further, the MIC in the assay with Serratia marcescens [27] is 16 µg/mL (≈ 12.5 µM); in the assay on Streptococcus pneumoniae it was 0.125 µg/mL (≈ 0.0974 µM); in assay [28] it was 0.063 µg/mL (≈ 0.0491 µM); against Streptococcus pyogenes [29], 0.063 µg/mL (≈ 0.0491 µM); in the assay with Pseudomonas aeruginosa [30], 128 µg/mL (≈ 99.8 µM). In the assay on Streptococcus pyogenes [24], it took a dose of 1.25 mg/kg to reach the 50% effect level (ED50).

`NCCCNCCNCCCNC(=O)[C@H]1NC(=O)[C@H]2NC(=O)[C@H](NC(=O)[C@@H]3NC(=O)[C@H]4NC(=O)[C@@H](Cc5ccc(c(Cl)c5)Oc5cc3cc(c5O)Oc3ccc(cc3Cl)[C@H]2O)NC(=O)[C@H](N)c2ccc(O)c(c2)Oc2cc(O)cc4c2)c2ccc(O)c(c2)-c2c(O)cc(O)cc21` gave a Ka in assay [31] of 75000 M⁻¹. For the same compound, the MIC with Enterococcus faecalis was 0.125 µg/mL (≈ 0.0922 µM); in the assay on Escherichia coli [12], 2 µg/mL (≈ 1.48 µM); in the assay on Proteus vulgaris [17] it was 64 µg/mL (≈ 47.2 µM); in the assay on Pseudomonas aeruginosa [20], 16 µg/mL (≈ 11.8 µM); in the assay with Staphylococcus aureus it was 0.125 µg/mL (≈ 0.0922 µM); in the assay with Streptococcus pyogenes [25] it was 0.06 µg/mL (≈ 0.0443 µM). In addition, the MIC in assay [26] came to 0.063 µg/mL (≈ 0.0465 µM); in the assay with Streptococcus pneumoniae, 0.125 µg/mL (≈ 0.0922 µM); in assay [28] it was 0.125 µg/mL (≈ 0.0922 µM); in the assay with Streptococcus pyogenes [29], 0.063 µg/mL (≈ 0.0465 µM). The compound also showed an ED50 in the assay on Streptococcus pyogenes [24] of 2.87 mg/kg.

As to `NCCN(CCN)CCNC(=O)[C@H]1NC(=O)[C@H]2NC(=O)[C@H](NC(=O)[C@@H]3NC(=O)[C@H]4NC(=O)[C@@H](Cc5ccc(c(Cl)c5)Oc5cc3cc(c5O)Oc3ccc(cc3Cl)[C@H]2O)NC(=O)[C@H](N)c2ccc(O)c(c2)Oc2cc(O)cc4c2)c2ccc(O)c(c2)-c2c(O)cc(O)cc21`, in [31], the Ka amounted to 75000 M⁻¹. In addition, the MIC in the assay with Enterococcus faecalis worked out at 0.125 µg/mL (≈ 0.0942 µM); in the assay on Escherichia coli [12], 1 µg/mL (≈ 0.753 µM); with Proteus vulgaris [17], 32 µg/mL (≈ 24.1 µM); against Pseudomonas aeruginosa [20], 8 µg/mL (≈ 6.03 µM); against Staphylococcus aureus, 0.063 µg/mL (≈ 0.0475 µM); in the assay on Streptococcus pyogenes [25], 0.06 µg/mL (≈ 0.0452 µM). Also, the MIC is 0.016 µg/mL (≈ 0.0121 µM) in assay [26], 0.125 µg/mL (≈ 0.0942 µM) against Streptococcus pneumoniae, 0.063 µg/mL (≈ 0.0475 µM) in assay [28] and 0.063 µg/mL (≈ 0.0475 µM) in the assay on Streptococcus pyogenes [29]. The median effective dose (ED50) with Streptococcus pyogenes [24] turned out to be 1.25 mg/kg.
